Experimental data pooled from the literature.
Each line is one published result; the experiments were not run side by side.
Target: MAP/microtubule affinity-regulating kinase 3 (MARK3, Homo sapiens, UniProt P27448)

For `Cn1cncc1[C@](O)(COc1ccc(C#N)cc1-c1ccc(OC(F)(F)F)cc1)c1ccc(C#N)cc1`, the remaining binding was 100% (cell-free assay; competition with immobilised ligand; 1 µM).
With `Nc1ncc(-c2nc(N3CCOCC3)nc(N3CCOCC3)n2)c(C(F)F)n1` the remaining binding was 100% (binding; competition with immobilised ligand; 10 µM).
With `Cn1cc(-c2cc(F)cc(N3CCn4c(cc5c4CCCC5)C3=O)c2CO)cc(Nc2ccc(N3CCN(C4COC4)CC3)cn2)c1=O` the inhibition was 6% (enzyme activity; inhibitor; 0.1 µM).
`COc1cc(Nc2ncc(F)c(Nc3ccc4c(n3)NC(=O)C(C)(C)O4)n2)cc(OC)c1OC` gave an inhibition of 63% (binding; competition with immobilised ligand; 10 µM).
With `O=c1[nH]c2ccccc2n1C1CCN(Cc2ccc(-c3[nH]c4cc5ncnc5cc4nc3-c3ccccc3)cc2)CC1` the remaining signal was 103% (cell-free assay; 0.5 µM).
With `Cc1nn(C)cc1-c1nc2c(N3CCN(Cc4ccc(Cl)cc4)CC3)c(Cl)cnc2[nH]1` the remaining binding was 45% (binding; competition with immobilised ligand; 1 µM).
`COc1ncccc1-c1cnn2ccc(N3CCN(C(=O)OC(C)C)CC3)nc12` has a remaining binding of 96% (binding; competition with immobilised ligand; 1 µM).
`CC(C)(C)c1cc(C=C(C#N)C#N)cc(Br)c1O` has a remaining activity of 105% (enzyme activity; inhibitor; 0.5 µM).
